Experimental data from ChEMBL document CHEMBL1138245, “Discovery of N1-(6-chloroimidazo[2,1-b][1,3]thiazole-5-sulfonyl)tryptamine as a potent, selective, and orally active 5-HT(6) receptor agonist” (J Med Chem, 2007).
pKi: −log10 of the molar value. Values after ≈ are worked out from the molar mass of the structure shown.

How the values were obtained:
[1] = molecular target: Beta-2 adrenergic receptor (Homo sapiens) (UniProt P07550); test: Displacement of radio ligand from beta-2 adrenergic receptor at 100 nM
Beta-2 adrenergic receptor (Homo sapiens), sequence (P07550 whole entry, looked up): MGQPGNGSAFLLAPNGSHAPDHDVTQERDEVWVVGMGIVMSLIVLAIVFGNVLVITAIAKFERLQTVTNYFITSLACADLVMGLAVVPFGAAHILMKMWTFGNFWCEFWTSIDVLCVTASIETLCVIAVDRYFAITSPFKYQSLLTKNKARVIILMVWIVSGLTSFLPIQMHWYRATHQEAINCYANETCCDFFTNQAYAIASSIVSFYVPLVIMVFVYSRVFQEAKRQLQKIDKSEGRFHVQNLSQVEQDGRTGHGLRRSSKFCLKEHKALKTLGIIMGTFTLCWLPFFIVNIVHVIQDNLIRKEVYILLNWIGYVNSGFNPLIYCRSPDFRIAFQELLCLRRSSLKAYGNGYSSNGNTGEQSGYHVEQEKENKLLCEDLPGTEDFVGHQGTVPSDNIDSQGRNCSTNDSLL

[2] = Drug level in Sprague-Dawley rat brain at 100 mg/kg, po after 2 hrs; format: ADME, organism-based; design: dose 100 mg/kg, route oral; conditions: read-out: Drug uptake
Outline: (§1)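 Rats given a single 3 mg/kg ip or 100 mg/kg oral dose; plasma and brain concentrations measured over time to assess brain/plasma ratio.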

[3] = molecular target: 5-hydroxytryptamine receptor 4 (Homo sapiens) (UniProt Q13639); test: Inhibition of human 5HT4 receptor expressed in CHO cells at 100 nM; format: cell-based
5-hydroxytryptamine receptor 4 (Homo sapiens), sequence (Q13639 whole entry): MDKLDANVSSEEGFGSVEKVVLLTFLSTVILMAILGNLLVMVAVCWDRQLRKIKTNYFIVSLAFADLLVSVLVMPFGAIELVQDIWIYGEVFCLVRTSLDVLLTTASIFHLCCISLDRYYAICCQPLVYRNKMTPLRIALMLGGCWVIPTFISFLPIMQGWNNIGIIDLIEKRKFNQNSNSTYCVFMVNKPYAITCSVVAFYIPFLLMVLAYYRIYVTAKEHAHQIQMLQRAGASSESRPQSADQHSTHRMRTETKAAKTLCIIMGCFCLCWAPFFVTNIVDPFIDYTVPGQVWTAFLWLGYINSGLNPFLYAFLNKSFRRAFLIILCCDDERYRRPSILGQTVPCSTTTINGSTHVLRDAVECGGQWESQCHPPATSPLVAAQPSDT

[4] = molecular target: 5-hydroxytryptamine receptor 1B (Homo sapiens) (UniProt P28222); test: Displacement of [3H]5-HT from human 5HT1B receptor expressed in CHO cells at 1 uM; format: cell-based
5-hydroxytryptamine receptor 1B (Homo sapiens), sequence (P28222 whole entry): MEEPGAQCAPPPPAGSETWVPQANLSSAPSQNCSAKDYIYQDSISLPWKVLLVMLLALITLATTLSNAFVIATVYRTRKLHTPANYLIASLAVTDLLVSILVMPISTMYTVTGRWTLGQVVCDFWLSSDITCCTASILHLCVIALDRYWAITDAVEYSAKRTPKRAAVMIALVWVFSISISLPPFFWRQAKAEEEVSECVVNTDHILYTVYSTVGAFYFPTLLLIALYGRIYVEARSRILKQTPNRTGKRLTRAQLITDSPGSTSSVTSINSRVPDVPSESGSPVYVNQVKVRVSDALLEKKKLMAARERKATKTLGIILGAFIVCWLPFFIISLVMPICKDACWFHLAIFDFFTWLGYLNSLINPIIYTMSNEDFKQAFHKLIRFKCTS

[5] = Drug level in Sprague-Dawley rat plasma at 3 mg/kg, ip after 1 hr; format: ADME, organism-based; design: dose 3 mg/kg, route intraperitoneal; outline: as §1
[6] = molecular target: 5-hydroxytryptamine receptor 2A (Homo sapiens) (UniProt P28223); test: Displacement of [125I]DOI from human 5HT2A receptor expressed in CHO cells at 1 uM; format: cell-based
5-hydroxytryptamine receptor 2A (Homo sapiens), sequence (P28223 whole entry): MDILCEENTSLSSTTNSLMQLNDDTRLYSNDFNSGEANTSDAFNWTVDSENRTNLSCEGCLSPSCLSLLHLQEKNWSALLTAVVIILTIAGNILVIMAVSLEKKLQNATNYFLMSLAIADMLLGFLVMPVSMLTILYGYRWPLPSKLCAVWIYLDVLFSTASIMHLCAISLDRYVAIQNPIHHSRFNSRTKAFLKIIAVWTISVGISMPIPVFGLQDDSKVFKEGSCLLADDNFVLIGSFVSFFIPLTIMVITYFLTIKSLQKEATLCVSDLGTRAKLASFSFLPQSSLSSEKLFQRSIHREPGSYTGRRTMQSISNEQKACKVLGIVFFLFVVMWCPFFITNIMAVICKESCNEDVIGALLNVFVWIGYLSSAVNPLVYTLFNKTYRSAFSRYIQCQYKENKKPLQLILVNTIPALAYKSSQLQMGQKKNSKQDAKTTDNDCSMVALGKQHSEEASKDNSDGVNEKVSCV

[7] = Drug level in Sprague-Dawley rat brain at 3 mg/kg, ip after 0.5 hr; format: ADME, organism-based; design: dose 3 mg/kg, route intraperitoneal; conditions: read-out: Drug uptake; outline: as §1
[8] = Metabolic stability in monkey liver microsomes; format: ADME, Macaca mulatta, Microsome; conditions: rhesus monkey
[9] = molecular target: 5-hydroxytryptamine receptor 5A (Homo sapiens) (UniProt P47898); test: Inhibition of human 5HT5 receptor expressed in CHO cells at 100 nM; format: cell-based
5-hydroxytryptamine receptor 5A (Homo sapiens), sequence (P47898 whole entry): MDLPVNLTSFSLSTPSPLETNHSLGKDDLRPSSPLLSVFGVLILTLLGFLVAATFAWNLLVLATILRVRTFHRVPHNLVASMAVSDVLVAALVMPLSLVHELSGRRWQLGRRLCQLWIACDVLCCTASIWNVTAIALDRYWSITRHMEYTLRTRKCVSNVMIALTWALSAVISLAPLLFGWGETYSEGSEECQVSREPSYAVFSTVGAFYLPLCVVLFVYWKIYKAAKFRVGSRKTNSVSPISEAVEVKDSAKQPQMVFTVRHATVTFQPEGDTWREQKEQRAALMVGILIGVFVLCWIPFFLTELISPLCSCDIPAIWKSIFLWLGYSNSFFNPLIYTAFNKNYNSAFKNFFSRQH

[10] = Drug level in Sprague-Dawley rat plasma at 3 mg/kg, ip after 4 hrs; format: ADME, organism-based; design: dose 3 mg/kg, route intraperitoneal; outline: as §1
[11] = molecular target: T1, 5-hydroxytryptamine receptor 3A (Homo sapiens) (UniProt P46098); test: Inhibition of human 5HT3 receptor expressed in CHO cells at 100 nM; format: cell-based
T1 sequence (whole entry): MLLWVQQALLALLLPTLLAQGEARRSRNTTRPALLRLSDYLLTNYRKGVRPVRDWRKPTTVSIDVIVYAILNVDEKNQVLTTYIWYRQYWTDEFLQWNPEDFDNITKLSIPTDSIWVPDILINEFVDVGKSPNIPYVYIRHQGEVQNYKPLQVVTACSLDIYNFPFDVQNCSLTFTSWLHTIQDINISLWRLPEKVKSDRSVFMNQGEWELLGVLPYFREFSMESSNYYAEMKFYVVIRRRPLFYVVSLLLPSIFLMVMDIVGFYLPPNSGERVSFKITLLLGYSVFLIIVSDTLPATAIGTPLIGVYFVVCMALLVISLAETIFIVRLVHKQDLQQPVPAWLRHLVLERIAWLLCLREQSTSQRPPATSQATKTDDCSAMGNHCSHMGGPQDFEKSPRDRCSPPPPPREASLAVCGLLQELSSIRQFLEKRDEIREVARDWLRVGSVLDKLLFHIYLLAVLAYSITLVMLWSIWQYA

[12] = Ratio of drug level in brain to plasma in Sprague-Dawley rat at 3 mg/kg, ip after 4 hrs; format: ADME, organism-based; design: dose 3 mg/kg, route intraperitoneal; conditions: read-out: BPR
Outline: (§2)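 Rats given a single dose, 3 mg/kg ip or 100 mg/kg oral; drug concentrations measured in plasma and brain at timed points after dosing; brain/plasma concentration ratio calculated.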

[13] = Metabolic stability in dog liver microsomes; format: ADME, Canis lupus familiaris, Microsome
Rattus norvegicus = species: Rattus norvegicus; test: Decrease in water intake in schedule-induced polydipsia rat model; format: functional, organism-based
[14] = Aqueous solubility at pH 8; format: physicochemical
[15] = Drug level in Sprague-Dawley rat plasma at 100 mg/kg, po after 0.5 hr; format: ADME, organism-based; design: dose 100 mg/kg, route oral; outline: as §1
[16] = Drug level in Sprague-Dawley rat brain at 3 mg/kg, ip after 0.25 hr; format: ADME, organism-based; design: dose 3 mg/kg, route intraperitoneal; conditions: read-out: Drug uptake; outline: as §1
[17] = Drug level in Sprague-Dawley rat brain at 3 mg/kg, ip after 1 hr; format: ADME, organism-based; design: dose 3 mg/kg, route intraperitoneal; conditions: read-out: Drug uptake; outline: as §1
[18] = Ratio of drug level in brain to plasma in Sprague-Dawley rat at 100 mg/kg, po after 2 hrs; format: ADME, organism-based; design: dose 100 mg/kg, route oral; conditions: read-out: BPR; outline: as §2
[19] = AUC in rat at 1 mg/kg, iv; format: ADME, organism-based; design: dose 1 mg/kg, route intravenous; conditions: plasma
[20] = Drug level in Sprague-Dawley rat plasma at 100 mg/kg, po after 4 hrs; format: ADME, organism-based; design: dose 100 mg/kg, route oral; outline: as §1
[21] = Drug level in Sprague-Dawley rat brain at 100 mg/kg, po after 0.25 hr; format: ADME, organism-based; design: dose 100 mg/kg, route oral; conditions: read-out: Drug uptake; outline: as §1
[22] = Cmax in rat at 10 mg/kg, po; format: ADME, organism-based; design: dose 10 mg/kg, route oral; conditions: in vivo
[23] = Ratio of drug level in brain to plasma in Sprague-Dawley rat at 3 mg/kg, ip after 1 hr; format: ADME, organism-based; design: dose 3 mg/kg, route intraperitoneal; conditions: read-out: BPR; outline: as §2
[24] = Tmax in dog at 5 mg/kg, po; format: ADME, organism-based, Canis lupus familiaris; design: dose 5 mg/kg, route oral; conditions: in vivo
[25] = Ratio of drug level in brain to plasma in Sprague-Dawley rat at 100 mg/kg, po after 1 hr; format: ADME, organism-based; design: dose 100 mg/kg, route oral; conditions: read-out: BPR; outline: as §2
[26] = molecular target: 5-hydroxytryptamine receptor 2B (Homo sapiens, UniProt P41595); test: Inhibition of human 5HT2B receptor expressed in CHO cells; format: cell-based
5-hydroxytryptamine receptor 2B, sequence (P41595 whole entry): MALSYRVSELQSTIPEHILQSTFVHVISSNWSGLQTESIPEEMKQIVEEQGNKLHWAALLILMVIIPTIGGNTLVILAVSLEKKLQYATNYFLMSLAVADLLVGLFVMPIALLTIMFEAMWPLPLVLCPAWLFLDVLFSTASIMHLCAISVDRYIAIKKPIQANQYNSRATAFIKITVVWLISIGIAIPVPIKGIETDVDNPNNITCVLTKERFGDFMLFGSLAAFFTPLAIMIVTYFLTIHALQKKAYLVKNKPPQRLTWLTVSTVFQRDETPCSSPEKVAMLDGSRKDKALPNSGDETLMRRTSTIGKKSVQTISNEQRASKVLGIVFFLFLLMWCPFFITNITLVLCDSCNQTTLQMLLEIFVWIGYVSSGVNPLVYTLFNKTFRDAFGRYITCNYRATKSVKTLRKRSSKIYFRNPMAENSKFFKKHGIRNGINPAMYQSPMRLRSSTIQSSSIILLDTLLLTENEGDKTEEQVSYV

[27] = Oral bioavailability in rat at 10 mg/kg; format: ADME, organism-based; conditions: in vivo
[28] = Drug level in Sprague-Dawley rat brain at 3 mg/kg, ip after 2 hrs; format: ADME, organism-based; design: dose 3 mg/kg, route intraperitoneal; conditions: read-out: Drug uptake; outline: as §1
[29] = AUC in dog at 1 mg/kg, iv; format: ADME, organism-based, Canis lupus familiaris; design: dose 1 mg/kg, route intravenous; conditions: plasma
[30] = Half life in rat at 1 mg/kg, iv; format: ADME, organism-based; design: dose 1 mg/kg, route intravenous; conditions: in vivo
[31] = Drug level in Sprague-Dawley rat brain at 100 mg/kg, po after 0.5 hr; format: ADME, organism-based; design: dose 100 mg/kg, route oral; conditions: read-out: Drug uptake; outline: as §1
[32] = Clearance in rat at 1 mg/kg, iv; format: ADME, organism-based; design: dose 1 mg/kg, route intravenous; conditions: in vivo
[33] = Metabolic stability in rat liver microsomes; format: ADME, Microsome
[34] = Metabolic stability in human liver microsomes; format: ADME, Microsome
[35] = Metabolic stability in mouse liver microsomes; format: ADME, Microsome

`NCCc1cn(S(=O)(=O)c2c(Cl)nc3sccn23)c2ccccc12` gave an Activity [1] of less than 50%, a concentration at 2 h [2] of 59.6 ng/mL and an inhibition [3] of less than 50%. The Activity [4] was 36%, the concentration at 1 h [5] was 21 ng/mL and the Activity [6] was 25%. For the same compound, the concentration at 0.5 h [7] was 11.5 ng/mL, the half-life [8] was 6.4 min and the inhibition [9] was less than 50%. For the same compound, the concentration at 4 h [10] was 4.3 ng/mL, the inhibition [11] was less than 50% and the Kp at 4 h [12] was 1.39. The half-life [13] was 26 min, the Activity (Rattus norvegicus) was “Dose-dependent effect” and the solubility [14] was 240 µg/mL (≈ 630 µM). It also gave a concentration at 0.5 h [15] of 356 ng/mL, a concentration at 0.25 h [16] of 8.4 ng/mL and a concentration at 1 h [17] of 14.2 ng/mL. It also gave a Kp at 2 h [18] of 0.25, an AUC [19] of 140 ng·h/mL and a concentration at 4 h [20] of 372 ng/mL. It also gave a concentration at 0.25 h [21] of 12.5 ng/mL, a Cmax [22] of 49 ng/mL and a Kp at 1 h [23] of 0.68. The Tmax [24] was 138 min, the Kp at 1 h [25] was 0.14 and the pKi [26] was 6.34. For the same compound, the bioavailability [27] was 23%, the concentration at 2 h [28] was 1.1 ng/mL and the AUC [29] was 520 ng·h/mL. The half-life [30] was 324 min, the concentration at 0.5 h [31] was 194 ng/mL and the clearance [32] was 123 mL/min/kg. The half-life [33] was 8 min, the half-life [34] was greater than 60 min and the half-life [35] was greater than 60 min.
